ChEMBL document CHEMBL4396914, “Discovery of new azoles with potent activity against Candida spp. and Candida albicans biofilms through virtual screening” (Eur J Med Chem, 2019)
Converted amounts (≈) assume the structure as drawn.

Columns and labels:
Candida albicans [1] = test: Disruption of Candida albicans SC5314 pre-formed mature biofilm assessed as reduction in biofilm biomass incubated for 24 hrs by spectrophotometry; assay type: functional
In short: (§1)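 C. albicans SC5314 biofilms grown on a 96-peg lid (Calgary device, MBEC protocol) from 10^6 cfu/ml inoculum for 24 h at 37 °C. Pegs rinsed in 0.9% saline, then challenged 24 h at 35 °C with twofold dilutions, 512-0.5 µg/ml. MBIC: no well turbidity by visual inspection. MBEC: pegs sonicated into RPMI/2% glucose, regrowth overnight, OD 550 nm plus visual turbidity.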

Candida albicans [2] = test: Antibiofilm activity against Candida albicans SC5314 assessed as inhibition of biofilm formation by turbidity based visual inspection method; assay type: functional; in short: as §1
Candida tropicalis = test: Antifungal activity against azole-resistant Candida tropicalis assessed as reduction in fungal growth incubated for 48 hrs by broth microdilution method; assay type: functional
In short: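 CLSI broth microdilution in RPMI 1640 (glutamine, no bicarbonate) buffered to pH 7.0 with MOPS. Azole-resistant clinical C. tropicalis isolate, stored at -80 °C in glycerol, subcultured twice on Sabouraud dextrose agar. Inoculum from 24-h subcultures, final 0.5 to 2.5×10^3 cfu/ml. Compounds in DMSO, twofold final 1024–0.125 µg/ml. Incubated 35 °C, 48 h. MIC = lowest concentration fully inhibiting visible growth.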

Candida albicans [3] = test: Antifungal activity against azole-susceptible Candida albicans ATCC 90028 assessed as reduction in fungal growth incubated for 48 hrs by broth microdilution method; assay type: functional; conditions: ATCC 90028, 48 h
In short: (§2)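 CLSI broth microdilution in RPMI 1640 with MOPS at pH 7.0. Inoculum taken from 24-h Sabouraud subcultures, final 0.5-2.5×10^3 cfu/ml. Compounds in DMSO, twofold series 1024-0.125 µg/ml final. Incubated 48 h at 35 °C. MIC is the lowest concentration giving complete inhibition of visible growth. Fluconazole served as the reference.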

Pichia kudriavzevii = test: Antifungal activity against azole-susceptible Candida krusei ATCC 6258 assessed as reduction in fungal growth incubated for 48 hrs by broth microdilution method; assay type: functional; conditions: ATCC 6258, 48 h; in short: as §2
Candida parapsilosis = test: Antifungal activity against azole-susceptible Candida parapsilosis ATCC 90018 assessed as reduction in fungal growth incubated for 48 hrs by broth microdilution method; assay type: functional; conditions: Lodderomyces parapsilosis, ATCC 90018, 48 h; in short: as §2
U-937 = test: Cytotoxicity against human U937 cells assessed as cell viability at 0.125 to 32 ug/ml incubated for 24 to 48 hrs by MTT assay; assay type: cell-based
In short: (§3)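 MTT assay on U937 monocytic cells, 4×10³ cells/well, in RPMI-1640 with 10% FBS. Eight concentrations, 0.125-32 µg/ml, DMSO ≤0.32% v/v, each in triplicate. Exposure 24 or 48 h at 37 °C, 5% CO₂, then MTT for 4 h. Formazan dissolved in SDS/DMF, absorbance read at 570 nm. Viability calculated relative to untreated cells.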

Candida albicans [4] = test: Antifungal activity against Candida albicans by broth dilution assay; assay type: functional; in short: as §2
[5] = Cytotoxicity against human U937 cells assessed as cell viability at >= 8 ug/ml incubated for 24 to 48 hrs by MTT assay; assay type: cell-based, U-937; conditions: read-out: Activity; in short: as §3

SMILES | MBEC (Candida albicans [1]) [µg/mL] | MBIC (Candida albicans [2]) [µg/mL] | MIC (Candida tropicalis) [µg/mL] | MIC (Candida albicans [3]) [µg/mL] | MIC (Pichia kudriavzevii) [µg/mL] | MIC (Candida parapsilosis) [µg/mL] | Activity (U-937) | MIC (Candida albicans [4]) [µg/mL] | viability [5] [%]
CSc1ccc(C(=O)O/N=C(\Cn2ccnc2)c2ccc(Cl)cc2Cl)cc1.Cl | 256 | 2 | 16 | 2 | 64 | 2 | – | – | –
O=C(Cn1ccnc1)c1ccc(Cl)cc1Cl | – | – | – | 128 (≈ 502 µM) | 256 (≈ 1000 µM) | 32 (≈ 125 µM) | – | – | –
CC(C)(C)c1ccc(C(=O)O/N=C(\Cn2ccnc2)c2ccc(Cl)cc2Cl)cc1 | 256 | 128 | 64 (≈ 149 µM) | 4 (≈ 9.3 µM) | 4 (≈ 9.3 µM) | 4 (≈ 9.3 µM) | – | – | –
Cl.O=C(OC(Cn1ccnc1)c1ccc(Cl)cc1Cl)c1ccc2ccccc2c1 (racemic) | 256 | 0.5 | 1 | 1 | 2 | 1 | Non-Toxic | – | –
Cl.O=C(OC(Cn1ccnc1)c1ccc(Cl)cc1Cl)c1ccc(N2CCOCC2)cc1 (racemic) | – | – | – | 16 | 256 | 32 | – | – | –
N#Cc1ccc(C(=O)O/N=C(\Cn2ccnc2)c2ccc(Cl)cc2Cl)cc1 | – | – | – | 128 (≈ 321 µM) | 64 (≈ 160 µM) | 64 (≈ 160 µM) | – | – | –
Cl.O=C(CCC(=O)c1ccccc1)OC(Cn1ccnc1)c1ccc(Cl)cc1Cl (racemic) | – | – | – | 16 | 32 | 8 | – | – | –
Cl.O=C(OC(Cn1ccnc1)c1ccc(Cl)cc1Cl)c1cc2ccccc2[nH]1 (racemic) | 128 | 2 | 1 | 0.125 | 0.5 | 0.25 | Non-Toxic | – | –
Cl.O=C(O/N=C(\Cn1ccnc1)c1ccc(Cl)cc1Cl)c1ccc(Cl)cc1Cl | – | – | – | 64 | 64 | 64 | – | – | –
CC(C)c1ccc(C(=O)O/N=C(\Cn2ccnc2)c2ccc(Cl)cc2Cl)cc1.Cl | – | – | – | 16 | 32 | 16 | – | – | –
COc1ccc(C(=O)OC(Cn2ccnc2)c2ccc(Cl)cc2Cl)cc1.Cl (racemic) | 256 | 1 | 4 | 2 | 16 | 1 | – | – | –
Cl.O=C(OC(Cn1ccnc1)c1ccc(Cl)cc1Cl)c1ccc([N+](=O)[O-])cc1 (racemic) | – | – | 8 | 8 | 32 | 4 | – | > 300 | –
Cl.O=C(/C=C/c1ccccc1)OC(Cn1ccnc1)c1ccc(Cl)cc1Cl (racemic) | 64 | 0.5 | 4 | 0.5 | 1 | 1 | Non-Toxic | – | –
CC(C)(C)c1ccc(C(=O)OC(Cn2ccnc2)c2ccc(Cl)cc2Cl)cc1.Cl (racemic) | – | – | – | 128 | 256 | 128 | – | 10 | –
O=C(O/N=C(\Cn1ccnc1)c1ccc(Cl)cc1Cl)C1CCCCC1 | – | – | – | 64 (≈ 168 µM) | 64 (≈ 168 µM) | 64 (≈ 168 µM) | – | – | –
COc1ccc(C(=O)O/N=C(\Cn2ccnc2)c2ccc(Cl)cc2Cl)cc1 | 512 | 2 | 64 (≈ 158 µM) | 0.5 (≈ 1.24 µM) | 1 (≈ 2.47 µM) | 1 (≈ 2.47 µM) | Non-Toxic | – | –
OC(Cn1ccnc1)c1ccc(Cl)cc1Cl (stereo not given) | – | – | 256 (≈ 996 µM) | 8 (≈ 31.1 µM) | 128 (≈ 498 µM) | 4 (≈ 15.6 µM) | – | – | –
Cl.O=C(OC(Cn1ccnc1)c1ccc(Cl)cc1Cl)C1CCCC1 (racemic) | >1024 | 32 | 8 | 1 | 16 | 2 | – | – | –
C[C@@H]1[C@H](O)[C@@H](C)/C=C/C=C/C=C/C=C/C=C/C=C/C=C/[C@H](O[C@@H]2O[C@H](C)[C@@H](O)[C@H](N)[C@@H]2O)C[C@@H]2O[C@](O)(C[C@@H](O)C[C@@H](O)[C@H](O)CC[C@@H](O)C[C@@H](O)CC(=O)O[C@H]1C)C[C@H](O)[C@H]2C(=O)O [AMPHOTERICIN B] | 256 | 4 | – | – | – | – | – | – | –
Cl.O=C(CCCc1ccccc1)OC(Cn1ccnc1)c1ccc(Cl)cc1Cl (racemic) | 64 | 0.5 | 32 | 2 | 8 | 2 | – | – | –
O=C(O/N=C(\Cn1ccnc1)c1ccc(Cl)cc1Cl)c1ccc(-c2ccccc2)cc1 | 256 | 16 | 256 (≈ 568 µM) | 1 (≈ 2.22 µM) | 1 (≈ 2.22 µM) | 1 (≈ 2.22 µM) | Non-Toxic | – | –
Cl.O=C(OC(Cn1ccnc1)c1ccc(Cl)cc1Cl)c1ccc(-c2ccccc2)cc1 (racemic) | 256 | 2 | 512 | 0.25 | 1 | 0.25 | – | – | < 80

SMILES | MBEC (Candida albicans [1]) [µg/mL] | MBIC (Candida albicans [2]) [µg/mL] | MIC (Candida tropicalis) [µg/mL] | MIC (Candida albicans [3]) [µg/mL] | MIC (Pichia kudriavzevii) [µg/mL] | MIC (Candida parapsilosis) [µg/mL] | Activity (U-937) | MIC (Candida albicans [4]) [µg/mL] | viability [5] [%]
Cl.O=C(O/N=C(\Cn1ccnc1)c1ccc(Cl)cc1Cl)c1cc2ccccc2[nH]1 | – | – | 256 | 128 | 256 | 128 | – | – | –
Cc1ccc(C(=O)O/N=C(\Cn2ccnc2)c2ccc(Cl)cc2Cl)cc1 | – | – | – | 128 (≈ 330 µM) | 256 (≈ 659 µM) | 256 (≈ 659 µM) | – | – | –
Cl.N#Cc1ccc(C(=O)OC(Cn2ccnc2)c2ccc(Cl)cc2Cl)cc1 (racemic) | – | – | 16 | 8 | 64 | 4 | – | – | –
CC(C)c1ccc(C(=O)OC(Cn2ccnc2)c2ccc(Cl)cc2Cl)cc1.Cl (racemic) | – | – | – | 256 | 128 | 128 | – | – | –
Cl.O=C(O/N=C(\Cn1ccnc1)c1ccc(Cl)cc1Cl)c1ccc2ccccc2c1 | – | – | – | 256 | 256 | 256 | – | – | –
OC(Cn1cncn1)(Cn1cncn1)c1ccc(F)cc1F [FLUCONAZOLE] | – | – | 512 (≈ 1670 µM) | 0.5 (≈ 1.63 µM) | 32 (≈ 104 µM) | 0.5 (≈ 1.63 µM) | – | – | –
O/N=C(\Cn1ccnc1)c1ccc(Cl)cc1Cl | – | – | – | 32 (≈ 118 µM) | 256 (≈ 948 µM) | 32 (≈ 118 µM) | – | – | –
Cl.O=C(OC(Cn1ccnc1)c1ccc(Cl)cc1Cl)c1ccc(C(F)(F)F)cc1 (racemic) | – | – | – | 256 | 256 | 256 | – | – | –
O=C(/C=C/c1ccccc1)O/N=C(\Cn1ccnc1)c1ccc(Cl)cc1Cl | 512 | 128 | 64 (≈ 160 µM) | 2 (≈ 5 µM) | 4 (≈ 9.99 µM) | 2 (≈ 5 µM) | – | – | –
CCc1ccc(C(=O)O/N=C(\Cn2ccnc2)c2ccc(Cl)cc2Cl)cc1.Cl | – | – | 8 | 128 | 256 | 128 | – | – | –
Cl.O=C(O/N=C(\Cn1ccnc1)c1ccc(Cl)cc1Cl)c1ccc(-c2ccc(-c3ccccc3)cc2)cc1 | – | – | – | 128 | 256 | 128 | – | – | –
Cl.O=C(OC(Cn1ccnc1)c1ccc(Cl)cc1Cl)C1CCCCC1 (racemic) | – | – | 16 | 8 | 32 | 4 | – | – | –
Cl.O=C(O/N=C(\Cn1ccnc1)c1ccc(Cl)cc1Cl)c1ccc(Cl)cc1 | – | – | – | 32 | 64 | 32 | – | – | –
CCc1ccc(C(=O)OC(Cn2ccnc2)c2ccc(Cl)cc2Cl)cc1.Cl (racemic) | – | – | – | 256 | 256 | 256 | – | – | –
CC(C)(C)OC(=O)NCCCC(=O)OC(Cn1ccnc1)c1ccc(Cl)cc1Cl.Cl (racemic) | – | – | – | 8 | 128 | 16 | – | – | –
CSc1ccc(C(=O)OC(Cn2ccnc2)c2ccc(Cl)cc2Cl)cc1.Cl (racemic) | – | – | – | 8 | 28 | 16 | – | – | –
Cl.O=C(OC(Cn1ccnc1)c1ccc(Cl)cc1Cl)c1ccc(Cl)cc1Cl (racemic) | – | – | – | 128 | 256 | 128 | – | 300 | –
Cl.O=C(O/N=C(\Cn1ccnc1)c1ccc(Cl)cc1Cl)c1ccc2ccccc2n1 | – | – | – | 128 | 256 | 256 | – | – | –
O=C(O/N=C(\Cn1ccnc1)c1ccc(Cl)cc1Cl)c1ccccc1 | – | – | – | 32 (≈ 85.5 µM) | 32 (≈ 85.5 µM) | 32 (≈ 85.5 µM) | – | – | –
O=C(OC(Cn1ccnc1)c1ccc(Cl)cc1Cl)c1ccc(-c2ccc(-c3ccccc3)cc2)cc1 (racemic) | – | – | – | 256 (≈ 499 µM) | 256 (≈ 499 µM) | 256 (≈ 499 µM) | – | – | –
Cl.O=C(O/N=C(\Cn1ccnc1)c1ccc(Cl)cc1Cl)c1ccc([N+](=O)[O-])cc1 | – | – | – | 64 | 64 | 16 | – | – | –
